Published values gathered from unrelated publications.
Protocols differ between the studies behind these lines.
Target: BDNF/NT-3 growth factors receptor (NTRK2, Homo sapiens, UniProt Q16620)

The inhibition of `CC/C(=N\NC(=O)NCc1cccc(O)c1)c1ccc(O)c(C)c1O` is reported as 2.2% (enzyme activity, inhibitor; 0.1 µM).
For `CCCS(=O)(=O)Nc1ccc(F)c(C(=O)c2c[nH]c3ncc(-c4ccc(Cl)cc4)cc23)c1F`, the inhibition was less than 10% (enzyme activity, inhibitor; 1 µM).
For `O=C(Nc1ccc(Cl)cc1)Nc1cccc(C(=O)Nc2ccc3[nH]ncc3c2)c1`, the inhibition was 18.8% (enzyme activity, inhibitor, FRET; 1 µM).
`COc1cc2ncnc(Nc3ccc(Oc4ccccc4)cc3C)c2cc1OC` gave an inhibition of 11% (enzyme activity, inhibitor; 1 µM).
`CNC(=O)c1cc(Oc2ccc(NC(=O)Nc3ccc(Cl)c(C(F)(F)F)c3)cc2)ccn1` gave an inhibition of 14% (cell-free assay; 0.3 µM).
For `O=C(Nc1ccc(OC(F)(F)F)cc1)Nc1cccc(C(=O)Nc2ccc3[nH]ncc3c2)c1`, the inhibition was 14.5% (enzyme activity, inhibitor, FRET; 1 µM).
`CN1CC(Oc2cnc(C#N)cc2-c2ccn3nc(NC(=O)C4CC4)cc3c2)C1` gave an inhibition of 4% (enzyme activity, inhibitor; 1 µM).
With `O=C(Nc1cccc(Cl)c1)Nc1cccc(C(=O)Nc2ccc3[nH]ncc3c2)c1` the inhibition was 20.2% (enzyme activity, inhibitor, FRET; 1 µM).
`CNC(=O)c1cc2c(Oc3ccc(NC(=O)C4(C(=O)Nc5ccc(F)cc5)CC4)cc3)ccnc2cc1OC` has an inhibition of 100% (enzyme activity, inhibitor, radiometric; 1 µM).
`COc1cc2ncnc(Nc3ccc(Oc4ccccc4)c(C)c3C)c2cc1OC` gave an inhibition of -3% (enzyme activity, inhibitor; 1 µM).
